Laboratory results taken from ChEMBL document CHEMBL1671761, “Preclinical characterization of BI 201335, a C-terminal carboxylic acid inhibitor of the hepatitis C virus NS3-NS4A protease” (Antimicrob Agents Chemother, 2010).

What was measured:
[1] = target: Cathepsin C (Bos taurus) (UniProt Q864S1); experiment: Inhibition of bovine cathepsin C at 10 uM
[2] = target: Pro-cathepsin H (Homo sapiens) (UniProt P09668); experiment: Inhibition of human cathepsin H at 10 uM
[3] = target: Coagulation factor X (Homo sapiens) (UniProt P00742); experiment: Inhibition of human factor 10a at 10 uM
[4] = Tmax in dog at 5 mg/kg, po; format: ADME, organism-based, Canis lupus familiaris; set-up: dose 5 mg/kg, route oral; conditions: in vivo
Method in brief: (§1)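 Fasted male beagle dogs (9.8-13.8 kg) given a single oral dose in 0.5% Methocel/0.3% Tween 80. Plasma taken by solid-phase extraction and measured by LC-MS/MS at m/z 869.3 (LOQ 50 nM). Noncompartmental analysis. Mean ± SE for three males.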

[5] = target: Chymase (Homo sapiens) (UniProt P23946); experiment: Inhibition of human chymase at 10 uM
[6] = species on record: Rattus norvegicus; experiment: Inhibition of rat opiate receptor at 10 uM
[7] = target: D(1A) dopamine receptor (Homo sapiens) (UniProt P21728); experiment: Inhibition of human dopamine receptor 1 at 10 uM
[8] = target: Plasma kallikrein (Homo sapiens) (UniProt P03952); experiment: Inhibition of human kallikrein at 10 uM
Sequence of Plasma kallikrein (Homo sapiens) (P03952 20-390 limits assumed): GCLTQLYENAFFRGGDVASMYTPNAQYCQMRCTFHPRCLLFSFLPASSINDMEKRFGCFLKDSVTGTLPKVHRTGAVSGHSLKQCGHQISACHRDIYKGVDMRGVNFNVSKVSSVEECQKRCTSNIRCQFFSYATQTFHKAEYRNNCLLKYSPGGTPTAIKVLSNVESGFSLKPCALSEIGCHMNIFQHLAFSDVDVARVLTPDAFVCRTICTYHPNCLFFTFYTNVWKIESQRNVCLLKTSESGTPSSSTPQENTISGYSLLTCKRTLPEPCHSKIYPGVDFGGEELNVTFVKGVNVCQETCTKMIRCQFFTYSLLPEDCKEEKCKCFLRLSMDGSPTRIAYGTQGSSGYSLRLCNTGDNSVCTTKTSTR
Sequence of Plasma kallikrein (Homo sapiens) (P03952 391-638 limits assumed): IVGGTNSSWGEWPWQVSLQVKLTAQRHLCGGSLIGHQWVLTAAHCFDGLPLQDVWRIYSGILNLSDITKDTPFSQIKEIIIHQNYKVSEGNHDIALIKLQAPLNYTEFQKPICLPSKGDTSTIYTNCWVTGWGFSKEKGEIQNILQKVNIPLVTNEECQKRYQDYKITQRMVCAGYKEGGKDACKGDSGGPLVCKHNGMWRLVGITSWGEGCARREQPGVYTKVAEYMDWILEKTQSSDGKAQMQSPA

[9] = AUC (0 to infinity) in rat at 5 mg/kg, po; format: ADME, organism-based; set-up: time infinity, dose 5 mg/kg, route oral; conditions: plasma
Method in brief: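 Single oral dose of 5 mg/kg in 0.5% Methocel with 0.3% Tween 80 (10 ml/kg) to fasted male animals: Sprague-Dawley rats (275-300 g, overnight fast with 10% dextrose water), rhesus monkeys, beagle dogs. Rat blood from cannulated carotid at 0-8 h, pooled from 3 rats per time point; monkey/dog n=3. Plasma solid-phase extracted, LC-MS/MS at m/z 869.3; noncompartmental analysis.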

[10] = target: Matrix metalloproteinase-14 (Homo sapiens) (UniProt P50281); experiment: Inhibition of human MMP-14 at 10 uM
[11] = target: Adenosine receptor A1 (Homo sapiens) (UniProt P30542); experiment: Inhibition of human adenosine A1 receptor at 10 uM
Sequence of Adenosine receptor A1 (Homo sapiens) (P30542 whole entry): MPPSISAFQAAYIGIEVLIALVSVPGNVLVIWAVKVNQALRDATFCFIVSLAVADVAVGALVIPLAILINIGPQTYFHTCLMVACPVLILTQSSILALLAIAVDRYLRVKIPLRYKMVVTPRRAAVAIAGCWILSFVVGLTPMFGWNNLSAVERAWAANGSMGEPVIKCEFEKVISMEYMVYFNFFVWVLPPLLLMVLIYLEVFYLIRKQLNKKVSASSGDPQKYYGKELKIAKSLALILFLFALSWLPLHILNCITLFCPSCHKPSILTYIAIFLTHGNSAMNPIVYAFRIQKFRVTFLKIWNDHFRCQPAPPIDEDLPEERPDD

[12] = target: 5-hydroxytryptamine receptor 1A (Homo sapiens) (UniProt P08908); experiment: Inhibition of human 5-HT1A receptor at 10 uM
[13] = target: Caspase-6 (Homo sapiens) (UniProt P55212); experiment: Inhibition of human caspase-6 at 10 uM
Sequence of Caspase-6 (Homo sapiens) (P55212 24-179 limits assumed): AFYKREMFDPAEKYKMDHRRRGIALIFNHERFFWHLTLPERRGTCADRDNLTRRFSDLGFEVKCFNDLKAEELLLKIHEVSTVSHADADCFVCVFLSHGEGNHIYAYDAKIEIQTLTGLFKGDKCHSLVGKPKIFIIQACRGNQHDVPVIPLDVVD
Sequence of Caspase-6 (Homo sapiens) (P55212 194-293 limits assumed): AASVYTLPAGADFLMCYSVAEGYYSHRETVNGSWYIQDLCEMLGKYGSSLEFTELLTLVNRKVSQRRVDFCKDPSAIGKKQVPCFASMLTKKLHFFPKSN

[14] = species on record: Rattus norvegicus; experiment: Inhibition of rat potassium channel-V at 10 uM
[15] = Mean retention time in dog at 5 mg/kg, po; format: ADME, organism-based, Canis lupus familiaris; set-up: dose 5 mg/kg, route oral; conditions: in vivo; method in brief: as §1
[16] = Mean retention time in monkey at 5 mg/kg, po; format: ADME, organism-based, Macaca mulatta; set-up: dose 5 mg/kg, route oral; conditions: rhesus monkey, in vivo
Method in brief: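 Fasted male rhesus monkeys (3.0-4.8 kg) given a single oral dose in 0.5% Methocel/0.3% Tween 80. Plasma taken by solid-phase extraction and measured by LC-MS/MS at m/z 869.3 (LOQ 10 nM). Noncompartmental analysis. Mean ± SE for three males.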

[17] = target: D(2) dopamine receptor (Homo sapiens) (UniProt P14416); experiment: Inhibition of human dopamine receptor 2s at 10 uM
Sequence of D(2) dopamine receptor (Homo sapiens) (P14416 whole entry): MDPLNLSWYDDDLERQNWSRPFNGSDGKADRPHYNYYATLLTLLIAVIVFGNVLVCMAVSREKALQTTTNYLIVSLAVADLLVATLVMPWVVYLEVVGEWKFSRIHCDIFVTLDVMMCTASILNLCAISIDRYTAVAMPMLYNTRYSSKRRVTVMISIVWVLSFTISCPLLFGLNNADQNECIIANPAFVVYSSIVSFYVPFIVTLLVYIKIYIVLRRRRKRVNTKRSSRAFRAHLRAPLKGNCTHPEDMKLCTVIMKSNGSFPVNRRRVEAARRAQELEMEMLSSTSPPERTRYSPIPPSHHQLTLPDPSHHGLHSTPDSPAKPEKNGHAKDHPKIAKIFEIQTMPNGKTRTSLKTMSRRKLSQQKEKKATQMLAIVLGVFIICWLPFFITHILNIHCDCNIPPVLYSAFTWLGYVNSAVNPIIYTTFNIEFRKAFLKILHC

[18] = target: Cathepsin B (Homo sapiens, UniProt P07858); experiment: Inhibition of human cathepsin B at 10 uM
[19] = Mean retention time in Sprague-Dawley rat at 5 mg/kg, po; format: ADME, organism-based, Sparague-Dawley; set-up: dose 5 mg/kg, route oral; conditions: in vivo
Method in brief: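 Male Sprague-Dawley rats (275-300 g), fasted overnight with 10% dextrose water. Single oral dose in 0.5% Methocel/0.3% Tween 80 at 10 ml/kg. Carotid-cannula blood taken 0-8 h, with plasma from 3 rats pooled per time point. Solid-phase extraction, then LC-MS/MS at m/z 869.3 (LOQ 10 nM). Noncompartmental analysis.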

[20] = target: Coagulation factor VII (Homo sapiens) (UniProt P08709); experiment: Inhibition of human factor 7a at 10 uM
[21] = target: Caspase-3 (Homo sapiens) (UniProt P42574); experiment: Inhibition of human caspase-3 at 10 uM
Sequence of Caspase-3 (Homo sapiens) (P42574 29-175 limits assumed): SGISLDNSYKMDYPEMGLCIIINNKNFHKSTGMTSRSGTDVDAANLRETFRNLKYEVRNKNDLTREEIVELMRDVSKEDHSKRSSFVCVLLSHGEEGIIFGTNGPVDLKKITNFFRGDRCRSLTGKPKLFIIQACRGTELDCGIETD
Sequence of Caspase-3 (Homo sapiens) (P42574 176-277 limits assumed): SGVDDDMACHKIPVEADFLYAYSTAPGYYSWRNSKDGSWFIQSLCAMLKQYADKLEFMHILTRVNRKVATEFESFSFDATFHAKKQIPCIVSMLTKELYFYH

[22] = target: Protein kinase C (PKC) (Rattus norvegicus) (UniProt P05696+P68403+P09216+P63319+P09215+Q64617+Q9WTQ0+P09217); experiment: Inhibition of rat PKC at 10 uM
[23] = target: Caspase-7 (Homo sapiens) (UniProt P55210); experiment: Inhibition of human caspase-7 at 10 uM
Sequence of Caspase-7 (Homo sapiens) (P55210 24-198 limits assumed): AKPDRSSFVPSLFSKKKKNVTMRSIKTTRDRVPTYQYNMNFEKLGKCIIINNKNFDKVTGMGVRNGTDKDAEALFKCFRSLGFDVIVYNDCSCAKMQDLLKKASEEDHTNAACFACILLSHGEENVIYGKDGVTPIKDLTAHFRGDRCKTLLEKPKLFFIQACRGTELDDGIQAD
Sequence of Caspase-7 (Homo sapiens) (P55210 207-303 limits assumed): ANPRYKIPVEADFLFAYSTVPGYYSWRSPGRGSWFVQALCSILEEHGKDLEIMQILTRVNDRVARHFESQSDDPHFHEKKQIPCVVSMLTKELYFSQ

[24] = target: Adenosine receptor A2a (Homo sapiens) (UniProt P29274); experiment: Inhibition of human adenosine A2A receptor at 10 uM
[25] = target: 5-hydroxytryptamine receptor 7 (Homo sapiens) (UniProt P34969); experiment: Inhibition of human 5-HT7 receptor at 10 uM
Sequence of 5-hydroxytryptamine receptor 7 (Homo sapiens) (P34969 whole entry): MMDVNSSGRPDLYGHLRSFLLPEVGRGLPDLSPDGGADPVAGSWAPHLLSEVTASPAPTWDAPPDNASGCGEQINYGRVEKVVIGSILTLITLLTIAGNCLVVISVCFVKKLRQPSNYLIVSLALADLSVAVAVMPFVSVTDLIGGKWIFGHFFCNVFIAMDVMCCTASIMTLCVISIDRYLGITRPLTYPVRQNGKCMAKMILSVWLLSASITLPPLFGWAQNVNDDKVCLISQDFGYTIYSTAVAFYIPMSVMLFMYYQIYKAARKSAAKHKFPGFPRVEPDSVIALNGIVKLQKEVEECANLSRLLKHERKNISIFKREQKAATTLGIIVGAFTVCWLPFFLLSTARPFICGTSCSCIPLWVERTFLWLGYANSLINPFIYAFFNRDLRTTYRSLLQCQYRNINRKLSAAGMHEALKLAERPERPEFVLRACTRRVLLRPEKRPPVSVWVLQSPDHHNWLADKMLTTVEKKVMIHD

[26] = target: Procathepsin L (Homo sapiens) (UniProt P07711); experiment: Inhibition of human cathepsin L at 10 uM
Sequence of Procathepsin L (Homo sapiens) (P07711 114-333 limits assumed): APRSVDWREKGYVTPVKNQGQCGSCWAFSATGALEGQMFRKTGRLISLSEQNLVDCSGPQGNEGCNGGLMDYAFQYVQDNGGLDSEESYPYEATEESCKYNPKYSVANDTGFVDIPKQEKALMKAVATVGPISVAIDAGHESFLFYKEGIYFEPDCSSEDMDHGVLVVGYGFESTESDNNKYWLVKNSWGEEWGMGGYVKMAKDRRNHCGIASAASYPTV

[27] = target: Caspase-9 (Homo sapiens) (UniProt P55211); experiment: Inhibition of human caspase-9 at 10 uM
[28] = target: Alpha-1A adrenergic receptor (Rattus norvegicus) (UniProt P43140); experiment: Inhibition of rat adrenergic receptor Alpha-1at 10 uM
[29] = target: Angiotensin-converting enzyme (Oryctolagus cuniculus) (UniProt P12822); experiment: Inhibition of rabbit ACE at 10 uM
[30] = species on record: Rattus norvegicus; experiment: Inhibition of rat glycine receptor at 10 uM
[31] = target: Calpain-1 catalytic subunit (Homo sapiens) (UniProt P07384); experiment: Inhibition of human calpain-1 at 10 uM
[32] = target: 5-hydroxytryptamine receptor 6 (Homo sapiens) (UniProt P50406); experiment: Inhibition of human 5-HT6 receptor at 10 uM
[33] = target: Histamine H1 receptor (Homo sapiens) (UniProt P35367); experiment: Inhibition of human H1 receptor at 10 uM
Sequence of Histamine H1 receptor (Homo sapiens) (P35367 whole entry): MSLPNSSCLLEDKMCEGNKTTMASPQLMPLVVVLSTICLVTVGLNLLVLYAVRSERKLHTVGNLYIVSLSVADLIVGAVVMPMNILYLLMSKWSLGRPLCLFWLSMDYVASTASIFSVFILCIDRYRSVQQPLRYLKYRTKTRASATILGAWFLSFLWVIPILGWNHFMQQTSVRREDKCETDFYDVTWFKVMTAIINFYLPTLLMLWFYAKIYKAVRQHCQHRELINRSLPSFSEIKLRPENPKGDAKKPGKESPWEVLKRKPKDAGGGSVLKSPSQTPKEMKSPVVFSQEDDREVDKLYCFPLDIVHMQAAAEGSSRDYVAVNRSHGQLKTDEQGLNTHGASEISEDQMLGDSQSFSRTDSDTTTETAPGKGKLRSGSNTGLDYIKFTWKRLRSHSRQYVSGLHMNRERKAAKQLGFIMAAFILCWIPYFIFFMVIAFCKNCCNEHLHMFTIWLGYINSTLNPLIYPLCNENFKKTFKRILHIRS

[34] = target: Histamine H3 receptor (Homo sapiens) (UniProt Q9Y5N1); experiment: Inhibition of human H3 receptor at 10 uM
[35] = target: Glutamate receptor ionotropic, delta-1 (Rattus norvegicus) (UniProt Q62640); experiment: Inhibition of rat glutamate receptor at 10 uM
Sequence of Glutamate receptor ionotropic, delta-1 (Rattus norvegicus) (Q62640 whole entry): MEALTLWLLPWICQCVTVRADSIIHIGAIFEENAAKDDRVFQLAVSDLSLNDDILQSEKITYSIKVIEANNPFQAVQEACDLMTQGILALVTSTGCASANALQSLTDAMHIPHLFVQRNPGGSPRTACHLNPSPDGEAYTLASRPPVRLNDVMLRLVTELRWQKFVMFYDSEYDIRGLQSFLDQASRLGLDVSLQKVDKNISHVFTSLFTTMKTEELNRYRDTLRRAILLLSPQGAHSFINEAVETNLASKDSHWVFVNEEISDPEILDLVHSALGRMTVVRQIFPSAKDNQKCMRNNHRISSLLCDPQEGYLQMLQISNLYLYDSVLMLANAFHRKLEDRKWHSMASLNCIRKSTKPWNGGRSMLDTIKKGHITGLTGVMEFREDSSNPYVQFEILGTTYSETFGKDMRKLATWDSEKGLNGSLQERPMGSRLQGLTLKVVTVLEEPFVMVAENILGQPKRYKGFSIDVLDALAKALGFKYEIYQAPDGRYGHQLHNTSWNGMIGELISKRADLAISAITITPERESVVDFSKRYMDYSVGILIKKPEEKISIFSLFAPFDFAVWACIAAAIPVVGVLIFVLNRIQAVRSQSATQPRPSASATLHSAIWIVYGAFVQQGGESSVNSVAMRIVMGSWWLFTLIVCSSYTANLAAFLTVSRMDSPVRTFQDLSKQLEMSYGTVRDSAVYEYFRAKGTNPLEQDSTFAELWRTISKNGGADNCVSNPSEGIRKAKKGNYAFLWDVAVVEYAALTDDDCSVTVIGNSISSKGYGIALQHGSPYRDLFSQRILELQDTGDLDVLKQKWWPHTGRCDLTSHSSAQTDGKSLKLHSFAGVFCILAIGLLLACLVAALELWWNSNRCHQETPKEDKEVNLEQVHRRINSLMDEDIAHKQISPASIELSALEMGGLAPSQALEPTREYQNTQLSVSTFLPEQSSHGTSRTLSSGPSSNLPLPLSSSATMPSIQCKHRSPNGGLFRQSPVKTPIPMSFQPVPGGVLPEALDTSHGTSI

[36] = target: Neutrophil elastase (Homo sapiens) (UniProt P08246); experiment: Inhibition of human serum elastase, neutrophil at 10 uM by fluorimetry
[37] = system: Hepatitis C virus; experiment: Antiviral activity against HCV 2a infected in Huh7 cells assessed as inhibition of viral replication after 72 hrs by RT-PCR; format: functional, organism-based, Hepacivirus hominis; conditions: genotype 2a, Huh-7, 72 h
Method in brief: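 Infectious JFH1 virus (cell culture-adapted, core K74T and NS5A C2441S) was produced by transfecting transcribed RNA into Huh-7.5 cells. Huh-7.5 cells (1×10^4/well, seeded 24 h before) were infected with virus plus a nine-concentration compound series in 0.5% DMSO for 72 h. HCV RNA was quantified by real-time RT-PCR. Mean ± SD, ≥3 experiments.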

[38] = target: Cathepsin Z (Homo sapiens) (UniProt Q9UBR2); experiment: Inhibition of human cathepsin X at 10 uM
[39] = target: Caspase-4 (Homo sapiens) (UniProt P49662); experiment: Inhibition of human caspase-4 at 10 uM
[40] = species on record: Rattus norvegicus; experiment: Inhibition of rat calcium channel N-type at 10 uM

Sequence of Cathepsin C (Bos taurus) (Q864S1 as listed by the source): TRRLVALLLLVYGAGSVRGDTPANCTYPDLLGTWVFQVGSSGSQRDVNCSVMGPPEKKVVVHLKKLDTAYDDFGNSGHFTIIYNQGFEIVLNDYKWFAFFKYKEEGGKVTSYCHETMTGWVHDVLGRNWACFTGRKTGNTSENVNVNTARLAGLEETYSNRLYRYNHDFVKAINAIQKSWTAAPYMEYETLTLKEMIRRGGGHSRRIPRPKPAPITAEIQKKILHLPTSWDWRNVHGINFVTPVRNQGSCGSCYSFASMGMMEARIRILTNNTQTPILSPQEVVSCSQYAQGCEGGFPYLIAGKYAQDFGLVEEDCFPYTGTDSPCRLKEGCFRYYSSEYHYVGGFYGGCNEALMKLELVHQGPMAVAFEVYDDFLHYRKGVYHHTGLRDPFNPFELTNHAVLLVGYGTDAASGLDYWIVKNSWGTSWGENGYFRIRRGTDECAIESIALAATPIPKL

C=C[C@@H]1C[C@]1(NC(=O)[C@@H]1C[C@@H](Oc2cc(-c3csc(NC(=O)C(C)C)n3)nc3c(Br)c(OC)ccc23)CN1C(=O)[C@@H](NC(=O)OC1CCCC1)C(C)(C)C)C(=O)O
inhibition [1]: 1% | inhibition [2]: 21% | inhibition [3]: 5% | Tmax [4]: 0.83 h | inhibition [5]: 11% | inhibition [6]: 26% | inhibition [7]: 14% | inhibition [8]: 0% | AUC(0-inf) [9]: 1.63 µM·h | inhibition [10]: 3% | inhibition [11]: 2% | inhibition [12]: 18% | inhibition [13]: 28% | inhibition [14]: 7% | MRT [15]: 3.7 h | MRT [16]: 2.6 h | inhibition [17]: 10% | inhibition [18]: 22% | MRT [19]: 3.18 h | inhibition [20]: 6% | inhibition [21]: 5% | inhibition [22]: 15% | inhibition [23]: 28% | inhibition [24]: 23% | inhibition [25]: 3% | inhibition [26]: 7% | inhibition [27]: 23% | inhibition [28]: 4% | inhibition [29]: 5% | inhibition [30]: 6% | inhibition [31]: 18% | inhibition [32]: 22% | inhibition [33]: 3% | inhibition [34]: 5% | inhibition [35]: 38% | inhibition [36]: 22% | EC50 [37]: 43 nM | inhibition [38]: 0% | inhibition [39]: 33% | inhibition [40]: 9%
